Source: ChEMBL document CHEMBL4480426, “Novel multi-target directed ligands based on annelated xanthine scaffold with aromatic substituents acting on adenosine receptor and monoamine oxidase B. Synthesis, in vitro and in silico studies” (Bioorg Med Chem, 2019)

What was measured:
[1] = Solubility of the compound in MEM media at 10 to 100 uM; type: physicochemical
Adenosine receptor A3 = molecular target: T1, Adenosine receptor A3 (Homo sapiens, UniProt P0DMS8); experiment: Displacement of [3H]PSB11 from recombinant human adenosine A3 receptor expressed in CHO cells; type: cell-based
T1 sequence (P0DMS8 whole entry): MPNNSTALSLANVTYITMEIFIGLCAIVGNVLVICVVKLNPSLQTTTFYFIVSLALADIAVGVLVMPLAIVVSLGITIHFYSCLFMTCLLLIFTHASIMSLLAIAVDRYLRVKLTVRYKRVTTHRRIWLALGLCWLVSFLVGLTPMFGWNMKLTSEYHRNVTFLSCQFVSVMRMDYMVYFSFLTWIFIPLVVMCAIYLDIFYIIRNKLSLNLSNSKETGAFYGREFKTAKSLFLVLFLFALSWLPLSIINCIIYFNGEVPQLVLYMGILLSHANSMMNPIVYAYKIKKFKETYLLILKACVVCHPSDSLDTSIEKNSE

HepG2 = experiment: Hepatotoxicity against human HepG2 cells assessed as reduction in cell viability at 0.5 to 1 uM measured after 72 hrs by CellTiter96 Aqueous non-radioactive cell proliferation assay; type: toxicity, cell-based; details: hepg2, 72 h
Procedure, shortened: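 HepG2 cells seeded at 1.5×10^4 cells/well in MEM with 4.5 g/L glucose and 10% FBS, grown 24 h at 37 °C, 5% CO2. Compounds diluted in the same medium and applied for 72 h. CellTiter 96 AQueous reagent then added for 2 h, absorbance read at 490 nm. One-way ANOVA with Bonferroni post test.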

Adenosine receptor A1 = molecular target: T2, Adenosine receptor A1 (Homo sapiens, UniProt P30542); experiment: Displacement of [3H]CCPA from recombinant human adenosine A1 receptor expressed in CHO cells; type: cell-based
T2 sequence (P30542 whole entry): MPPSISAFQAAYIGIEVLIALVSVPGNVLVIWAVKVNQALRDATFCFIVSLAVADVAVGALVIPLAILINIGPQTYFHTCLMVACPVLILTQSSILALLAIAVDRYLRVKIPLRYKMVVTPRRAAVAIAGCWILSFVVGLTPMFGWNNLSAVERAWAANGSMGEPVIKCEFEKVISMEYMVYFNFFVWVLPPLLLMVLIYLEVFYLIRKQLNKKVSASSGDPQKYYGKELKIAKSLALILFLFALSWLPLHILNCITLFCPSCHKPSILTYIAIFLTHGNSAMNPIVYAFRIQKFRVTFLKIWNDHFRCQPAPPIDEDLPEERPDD

[2] = molecular target: T3, Adenosine receptor A3 (Homo sapiens) (UniProt P0DMS8); experiment: Displacement of [3H]PSB11 from recombinant human adenosine A3 receptor expressed in CHO cells at 1 uM relative to control; type: cell-based
T3 sequence (whole entry): T1 sequence (P0DMS8 whole entry)
Procedure, shortened: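 Purchased membranes of CHO cells expressing human A1 ([3H]CCPA) or human A3 ([3H]PSB-11). A single high compound concentration is screened first; for potent compounds, full inhibition curves spanning 3 orders of magnitude. At least three independent experiments.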

[3] = Antioxidant activity assessed as increase in total ferric ion reducing activity at 1000 uM using FeCl3.6H2O and TPTZ incubated for 10 mins under dark condition by FRAP assay relative to control; type: functional; set-up: scale not given: the % may be the effect or the level left
Procedure, shortened: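 FRAP reagent made by mixing 10 parts 300 mM acetate buffer pH 3.6, 1 part 10 mM TPTZ in 40 mM HCl and 1 part 20 mM FeCl3·6H2O. Reagent mixed with compound solution, 10 min at room temperature in the dark. Ferrous-TPTZ complex read at 593 nm. Result is absorbance increase versus solvent sample. FeSO4·7H2O standard curve, 37.5–1200 μM.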

With `Cn1c(=O)c2c(nc3n2CCCCN3Cc2ccc(Cl)c(Cl)c2)n(C)c1=O` the solubility [1] was “Insoluble”, the Ki (Adenosine receptor A3) was over 1000 nM and the Activity (HepG2) was “Toxic”. For the same compound, the Ki (Adenosine receptor A1) was over 1000 nM, the inhibition [2] was 26% and the Activity [3] was 0.59%.
